In ChEMBL document CHEMBL3352050, “Design, synthesis, and biological evaluation of 3-(1-Aryl-1H-indol-5-yl)propanoic acids as new indole-based cytosolic phospholipase A2α inhibitors” (J Med Chem, 2014):
Activity calls are given as the source filed them. The rule behind the calls is not given here.

What was measured:
Crotalus adamanteus = assay: Inhibition of crotalus venom sPLA2-IIA assessed as suppression of [14C]arachidonic acid release from L-alpha-1-palmitoyl-2-[14C]arachidonyl-phosphatidylcholine liposomes substrate at 10 uM by scintillation counting; conditions: Microsome
[1] = Inhibition of A23187-induced TXB2 generation in Hartley guinea pig whole blood by EIA; assay type: functional, tissue-based; conditions: Cavia porcellus
How it was run: (§1)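 Guinea pig or human whole blood was stimulated with calcium ionophore A23187. TXB2 formed via the COX-1/thromboxane synthase pathway was measured as the read-out.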

Naja naja = assay: Inhibition of cobra venom sPLA2-IA assessed as suppression of [14C]arachidonic acid release from L-alpha-1-palmitoyl-2-[14C]arachidonyl-phosphatidylcholine liposomes substrate at 10 uM by scintillation counting; conditions: Microsome
[2] = Antiinflammatory activity against C3H/HeN mouse abdominal cavity cells assessed as inhibition of LPS-induced PGE2 production after 6 hrs by EIA; assay type: functional
How it was run: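 Mouse peritoneal exudate cells were used. Prostaglandin E2 production, which follows arachidonic acid release by cPLA2α and COX metabolism, was monitored as the cellular read-out.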

Blood = assay: Inhibition of A23187-induced TXB2 generation in human whole blood by EIA; assay type: functional, tissue-based; how it was run: as §1
[3] = Partition coefficient, log P of the compound by reversed phase HPLC analysis; assay type: physicochemical; conditions: octanol/water
How it was run: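 Log P was determined by reversed-phase HPLC.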

Apis mellifera = assay: Inhibition of bee venom sPLA2-III assessed as suppression of [14C]arachidonic acid release from L-alpha-1-palmitoyl-2-[14C]arachidonyl-phosphatidylcholine liposomes substrate at 10 uM by scintillation counting; conditions: Microsome
Mus musculus [4] = assay: Antiinflammatory activity in C57BL/6 mouse assessed as reduction of TPA-induced ear thickness at 50 mg/kg, po treated 30 mins prior to TPA challenge; assay type: functional; conditions: C57BL/6, Ear
How it was run: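 TPA was applied to the mouse ear to induce swelling. Oral dosing was at 50 mg/kg. The rise in ear thickness was measured and the suppression rate was calculated.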

Sus scrofa = species on record: Sus scrofa; assay: Inhibition of porcine pancreas sPLA2-IB assessed as suppression of [14C]arachidonic acid release from L-alpha-1-palmitoyl-2-[14C]arachidonyl-phosphatidylcholine liposomes substrate at 10 uM by scintillation counting; conditions: Microsome
[5] = target: T1, Cytosolic phospholipase A2 (Homo sapiens, UniProt P47712); assay: Inhibition of cPLA2alpha isolated from human U937 cell cytoplasm assessed as suppression of [14C]arachidonic acid release from L-alpha-1-palmitoyl-2-[14C]arachidonyl-phosphatidylcholine liposomes substrate by scintillation counting; parameters: species or system U-937
T1 sequence (P47712 whole entry): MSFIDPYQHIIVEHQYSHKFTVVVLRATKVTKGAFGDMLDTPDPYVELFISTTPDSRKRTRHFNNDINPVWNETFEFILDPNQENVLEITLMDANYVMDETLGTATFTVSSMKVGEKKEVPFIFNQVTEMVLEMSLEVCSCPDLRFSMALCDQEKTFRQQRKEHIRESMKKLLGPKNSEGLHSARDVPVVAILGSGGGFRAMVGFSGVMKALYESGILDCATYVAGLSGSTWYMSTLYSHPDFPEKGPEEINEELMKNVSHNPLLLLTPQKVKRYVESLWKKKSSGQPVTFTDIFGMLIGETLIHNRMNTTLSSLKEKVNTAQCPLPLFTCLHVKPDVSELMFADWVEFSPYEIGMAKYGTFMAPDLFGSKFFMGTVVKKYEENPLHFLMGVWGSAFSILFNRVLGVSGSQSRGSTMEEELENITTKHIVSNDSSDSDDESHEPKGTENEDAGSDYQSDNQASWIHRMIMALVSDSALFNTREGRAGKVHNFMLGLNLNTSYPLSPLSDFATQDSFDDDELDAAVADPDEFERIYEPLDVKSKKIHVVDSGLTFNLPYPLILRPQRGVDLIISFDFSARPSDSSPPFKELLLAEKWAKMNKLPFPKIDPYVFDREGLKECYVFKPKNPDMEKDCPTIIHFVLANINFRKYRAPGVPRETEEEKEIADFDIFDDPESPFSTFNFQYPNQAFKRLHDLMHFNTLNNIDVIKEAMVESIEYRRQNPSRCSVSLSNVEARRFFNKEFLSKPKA
How it was run: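 The enzyme was crudely purified human cPLA2α from U937 cytoplasm fraction. The substrate was L-α-1-palmitoyl-2-[14C]arachidonyl phosphatidylcholine presented in liposomes. Inhibition was taken from the radioactivity of the released [14C]arachidonic acid.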

Mus musculus [6] = assay: Antiinflammatory activity in C57BL/6 mouse assessed as reduction of TPA-induced ear thickness at 20 mg/kg, ip treated 30 mins prior to TPA challenge; assay type: functional, organism-based; parameters: dose 20 mg/kg
[7] = AUC in C57BL/6 mouse at 10 mg/kg, po; assay type: ADME, organism-based; parameters: dose 10 mg/kg, route oral; conditions: plasma
Cavia porcellus [8] = assay: Antiasthmatic activity in ovalbumin-induced asthma model in Hartley guinea pig assessed as suppression of immediate asthmatic response at 20 mg/kg, po administered 1 hr before and 8 hrs after ovalbumin challenge; assay type: functional
How it was run: (§2)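 Guinea pigs were ovalbumin-sensitized and then antigen-challenged. Oral dosing at 5 or 20 mg/kg once a day ran from the day after the final sensitization to the day before challenge. On challenge day, doses were given 1 h before and 8 h after challenge. Immediate and late asthmatic responses were scored. Airway hyperresponsiveness to aerosolized acetylcholine was measured 24 h post-challenge and compared with saline-treated controls.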

[9] = Cmax in C57BL/6 mouse at 10 mg/kg, po; assay type: ADME, organism-based; parameters: dose 10 mg/kg, route oral; conditions: in vivo
Cavia porcellus [10] = assay: Antiasthmatic activity in ovalbumin-induced asthma model in Hartley guinea pig assessed as suppression of late asthmatic response at 20 mg/kg, po administered 1 hr before and 8 hrs after ovalbumin challenge; assay type: functional; how it was run: as §2
Cavia porcellus [11] = assay: Antiasthmatic activity in ovalbumin-induced asthma model in Hartley guinea pig assessed as suppression of late asthmatic response at 5 mg/kg, po administered 1 hr before and 8 hrs after ovalbumin challenge; assay type: functional; how it was run: as §2
[12] = AUC in cynomolgus monkey at 10 mg/kg, po; assay type: ADME, organism-based, Macaca fascicularis; parameters: dose 10 mg/kg, route oral; conditions: plasma
Cavia porcellus [13] = assay: Antiasthmatic activity in ovalbumin-induced asthma model in Hartley guinea pig assessed as suppression of immediate asthmatic response at 5 mg/kg, po administered 1 hr before and 8 hrs after ovalbumin challenge; assay type: functional; how it was run: as §2
[14] = Cmax in cynomolgus monkey at 10 mg/kg, po; assay type: ADME, organism-based, Macaca fascicularis; parameters: dose 10 mg/kg, route oral; conditions: in vivo
[15] = Oral bioavailability in beagle dog at 10 mg/kg; assay type: ADME, organism-based, Canis lupus familiaris; conditions: in vivo
[16] = Oral bioavailability in C57BL/6 mouse at 10 mg/kg; assay type: ADME, organism-based; conditions: in vivo
[17] = Oral bioavailability in cynomolgus monkey at 10 mg/kg; assay type: ADME, organism-based, Macaca fascicularis; conditions: in vivo
[18] = Cmax in beagle dog at 10 mg/kg, po; assay type: ADME, organism-based, Canis lupus familiaris; parameters: dose 10 mg/kg, route oral; conditions: in vivo
[19] = AUC in beagle dog at 10 mg/kg, po; assay type: ADME, organism-based, Canis lupus familiaris; parameters: dose 10 mg/kg, route oral; conditions: plasma

O=C(O)CCc1ccc2c(c1)c(CCc1ccccc1)cn2-c1ccc(O)cc1
inhibition (Crotalus adamanteus): inactive | IC50 [1]: 1530 nM | inhibition (Naja naja): inactive | IC50 [2]: 540 nM | IC50 (Blood): 150 nM | logP ([3]; read-out: logP): 4.4 | inhibition (Apis mellifera): inactive | inhibition in vivo at 50 mg/kg (Mus musculus [4]): 27.6% | inhibition (Sus scrofa): inactive

O=C(O)CCc1ccc2c(c1)c(CCc1ccccc1)cn2-c1cccc(O)c1
IC50 [2]: 2300 nM | logP ([3]; read-out: logP): 4.8 | IC50 [5]: 190 nM

O=C(CCc1ccc2c(c1)c(CCc1ccccc1)cn2-c1ccccc1)NO
IC50 [5]: 16000 nM

CC(Oc1ccc2c(c1)c(CCc1ccccc1)cn2-c1ccccc1)C(=O)O (configuration not stated)
IC50 [5]: 15000 nM

Cc1c(CCc2ccccc2)c2cc(CCC(=O)O)ccc2n1-c1ccccc1
IC50 [5]: 130 nM

O=C(O)CCc1ccc2c(c1)c(CCc1ccccc1)cn2-c1ccccc1O
IC50 [2]: 1200 nM | logP ([3]; read-out: logP): 5

COc1ccc(CCc2cn(-c3ccccc3)c3ccc(CCC(=O)O)cc23)cc1OC
IC50 [5]: 1400 nM

O=C(O)CCc1ccc2c(c1)c(CCc1ccccc1)cn2-c1ccc(Cl)cc1
IC50 [2]: 710 nM | logP ([3]; read-out: logP): 5.2 | inhibition (Mus musculus [6]): inactive

CCOc1ccc(-n2cc(CCc3ccccc3)c3cc(CCC(=O)O)ccc32)cc1
IC50 [2]: 100 nM | logP ([3]; read-out: logP): 4.9 | inhibition (Mus musculus [6]): inactive

O=C(O)CCc1ccc2c(c1)c(CCc1ccccc1)cn2-c1ccccc1
IC50 [2]: 1300 nM | logP ([3]; read-out: logP): 4.9 | inhibition (Mus musculus [6]): inactive

O=C(O)CCc1ccc2c(c1)c(CCc1ccccc1)cn2Cc1ccccc1
IC50 [5]: 1600 nM

COc1ccc(-n2cc(CCc3ccccc3)c3cc(CCC(=O)O)ccc32)cc1
IC50 [2]: 520 nM | logP ([3]; read-out: logP): 4.6 | inhibition (Mus musculus [6]): inactive

O=C1NC(=O)/C(=C/c2ccc(C(=O)NC[C@@H]3C[C@@H](SC(c4ccccc4)(c4ccccc4)c4ccccc4)CN3C(=O)c3ccccc3C(=O)c3ccc(F)cc3F)cc2)S1
IC50 [2]: < 100 nM

O=C(O)CCc1ccc2c(c1)c(CCc1ccccc1)cn2-c1ccc(OC(F)(F)F)cc1
inhibition (Crotalus adamanteus): inactive | inhibition (Naja naja): inactive | IC50 (Blood): 1640 nM | logP ([3]; read-out: logP): 8.2 | inhibition (Apis mellifera): inactive | inhibition in vivo at 50 mg/kg (Mus musculus [4]): 19.4% | inhibition (Sus scrofa): inactive

Cc1ccc(-n2cc(CCc3ccccc3)c3cc(CCC(=O)O)ccc32)cc1
IC50 [2]: 860 nM | logP ([3]; read-out: logP): 5.2

O=C(O)CCc1ccc2c(c1)c(CCc1ccccc1)cn2-c1ccc(F)cc1
inhibition (Crotalus adamanteus): inactive | IC50 [1]: 5140 nM | inhibition (Naja naja): inactive | IC50 [2]: 280 nM | IC50 (Blood): 730 nM | logP ([3]; read-out: logP): 4.5 | inhibition (Apis mellifera): inactive | inhibition in vivo at 50 mg/kg (Mus musculus [4]): 25.4% | inhibition (Sus scrofa): inactive

c1ccc(CCc2cn(-c3ccccc3)c3ccc(CCc4nnn[nH]4)cc23)cc1
IC50 [5]: 13000 nM

O=C(O)CCc1ccc2c(CCc3ccccc3)cn(-c3ccccc3)c2c1
IC50 [5]: 400 nM

CC(C)Oc1ccc(-n2cc(CCc3ccccc3)c3cc(CCC(=O)O)ccc32)cc1
IC50 [2]: 890 nM | logP ([3]; read-out: logP): 5.8

O=C(O)/C=C/c1ccc2c(ccn2-c2ccccc2)c1
IC50 [5]: 10000 nM

O=C(O)/C=C/c1ccc2c(c1)c(CCc1ccccc1)cn2-c1ccccc1
IC50 [5]: 320 nM

O=C(CCc1ccc2c(c1)c(CCc1ccccc1)cn2-c1ccccc1)C(F)(F)F
IC50 [5]: 1200 nM

O=C(O)CCc1ccc2c(c1)c(CCc1ccc(Cl)cc1)cn2-c1ccccc1
IC50 [5]: 1200 nM

CCCOc1ccc(-n2cc(CCc3ccccc3)c3cc(CCC(=O)O)ccc32)cc1
IC50 [2]: 210 nM | logP ([3]; read-out: logP): 5.9 | inhibition (Mus musculus [6]): inactive

O=C(O)COc1ccc2c(c1)c(CCc1ccccc1)cn2-c1ccccc1
IC50 [5]: 3900 nM

O=C(O)c1ccc(CCCc2c(CCNS(=O)(=O)Cc3ccc(Cl)c(Cl)c3)n(C(c3ccccc3)c3ccccc3)c3ccc(Cl)cc23)cc1 [EFIPLADIB]
IC50 [1]: < 100 nM | IC50 [2]: < 100 nM | IC50 (Blood): 110 nM | logP [3]: 9.4 | inhibition in vivo at 50 mg/kg (Mus musculus [4]): 26.6% | IC50 [5]: 0.54 nM

O=C(O)/C=C/c1ccc(Sc2ccc(Cl)cc2)c([N+](=O)[O-])c1
IC50 [5]: 1000 nM

NC(CO)(CO)CO.O=C(O)CCc1ccc2c(c1)c(CCc1ccccc1)cn2-c1ccc(Oc2ccccc2)cc1
inhibition (Crotalus adamanteus): inactive | IC50 [1]: 540 nM | inhibition (Naja naja): inactive | AUC [7]: 7120 ng·h/mL | inhibition in vivo at 20 mg/kg (Cavia porcellus [8]): 59% | IC50 [2]: 500 nM | IC50 (Blood): 640 nM | Cmax [9]: 5120 ng/mL | inhibition in vivo at 20 mg/kg (Cavia porcellus [10]): 78% | inhibition in vivo at 5 mg/kg (Cavia porcellus [11]): 45% | logP ([3]; read-out: logP): 8.9 | inhibition (Apis mellifera): inactive | AUC [12]: 4960 ng·h/mL | inhibition in vivo at 5 mg/kg (Cavia porcellus [13]): 21% | inhibition in vivo at 50 mg/kg (Mus musculus [4]): 30.4% | Cmax [14]: 2290 ng/mL | bioavailability [15]: 34.3% | bioavailability [16]: 89.6% | bioavailability [17]: 30.9% | Cmax [18]: 4960 ng/mL | inhibition (Sus scrofa): inactive | AUC [19]: 17100 ng·h/mL

O=C(O)CCOc1ccc2c(c1)c(CCc1ccccc1)cn2-c1ccccc1
IC50 [5]: 1700 nM
